Values joined by “and” are separate entries in the source; they are usually repeats but may differ in a detail not shown here. Equal values may be shown once.
Tests used:
[1] = Plasma pharmacokinetics after single and multiple oral doses; format: in vivo, human; conditions: for AUC / concentration at 24 h / Cmax / Tmax / Vd/F / half-life: human, plasma, oral; for AUC: AUC0-τ; for Cmax: C max; for Vd/F: V z/F
Summary of the method: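 Healthy adults received once-daily oral doses of 50 or 100 mg (8 active: 2 placebo) for up to 14 days, in the morning after an overnight fast of at least 8 h. Plasma was sampled after the first dose through 16 h, predose on days 2, 4 and 7, and through 72 h after the day-14 dose. Concentrations were measured by LC-MS/MS (LLOQ 0.0500 ng/mL). Parameters came from noncompartmental analysis: accumulation ratios day 14 versus day 1, CL/F as dose/AUC0-inf. Values given as geometric mean (geometric CV%).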

[2] = Food effect on plasma PK; format: in vivo, human
Summary of the method: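 The same healthy subjects from the 75-mg fasted single-dose cohort, after a washout of at least five half-lives, fasted 8 h, ate a high-fat breakfast within 20 min and received a single oral 75 mg dose or placebo 30 min after breakfast began. Plasma was sampled predose, through 72 h and on day 7. Concentrations were measured by LC-MS/MS (LLOQ 0.0500 ng/mL). Relative bioavailability versus fasted dosing was based on AUC and Cmax.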

[3] = test system: RIP1 pathway activation (CCL4 release in human whole blood); assay: Ex vivo TBZ stimulation assay of whole blood for CCL4 secretion; format: cell-based
Summary of the method: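 Whole blood from healthy volunteers in the single- and multiple-ascending-dose stages, collected across the dosing periods, stimulated ex vivo to activate the RIP1-mediated necroptosis pathway; secreted CCL4 measured. Inhibition derived by normalising CCL4 levels to each subject's baseline, then adjusting to the maximum inhibition and SD per cohort. Placebo subjects were sampled in parallel.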

[4] = MAD 50 mg q.d., n=5, geometric mean (geometric CV%)
[5] = MAD 100 mg q.d., n=7, geometric mean (geometric CV%)
[6] = 50 mg, MAD 50 mg q.d., Day 1, n=5, geometric mean (geometric CV%)
[7] = 50 mg, MAD 50 mg q.d., Day 14, n=5, geometric mean (geometric CV%)
[8] = 100 mg, MAD 100 mg q.d., Day 1, n=7, geometric mean (geometric CV%)
[9] = 100 mg, MAD 100 mg q.d., Day 14, n=7, geometric mean (geometric CV%)

SMILES: O=C(c1nc2n(n1)[C@H](c1ccccc1)C[C@@H]2F)C1CC1 [GDC‐8264]
- CL/F ([1]; MAD 50 mg q.d., Day 14, n=5, geometric mean (geometric CV%)): 4.96 (14.1) L/h
- ARAUC (accumulation ratio based on AUC0-τ of day 14 versus day 1) [1, 4]: 1.39 (4.8)
- ARCmax (accumulation ratio based on C max of day 14 versus day 1) [1, 4]: 1.37 (18.3)
- CL/F ([1]; MAD 100 mg q.d., Day 14, n=7, geometric mean (geometric CV%)): 4.72 (15.2) L/h
- ARAUC (accumulation ratio based on AUC0-τ of day 14 versus day 1) [1, 5]: 1.31 (17.7)
- ARCmax (accumulation ratio based on C max of day 14 versus day 1) [1, 5]: 1.41 (27.3)
- day on which steady-state trough concentrations were observed ([1]; MAD, daily doses): 4 days
- CL/F ([1]; SAD 5 mg single oral dose, fasted, n=6, geometric mean (geometric CV%)): 4.71 (10.0) L/h
- CL/F ([1]; SAD 25 mg single oral dose, fasted, n=6, geometric mean (geometric CV%)): 5.08 (30.3) L/h
- CL/F ([1]; SAD 75 mg single oral dose, fasted, n=5, geometric mean (geometric CV%)): 5.70 (19.0) L/h
- CL/F ([1]; SAD 75 mg single oral dose, high fat meal, n=5, geometric mean (geometric CV%)): 5.79 (23.2) L/h
- CL/F ([1]; SAD 150 mg single oral dose, fasted, n=5, geometric mean (geometric CV%)): 5.40 (18.4) L/h
- CL/F ([1]; SAD 225 mg single oral dose, fasted, n=6, geometric mean (geometric CV%)): 4.81 (6.7) L/h
- AUC [1, 6]: 7270 ng·h/mL
- AUC [1, 7]: 10100 ng·h/mL
- concentration at 24 h ([1]; 50 mg, C24, MAD 50 mg q.d., Day 1, n=5, geometric mean (geometric CV%)): 151 ng/mL
- Cmax [1, 6]: 610 ng/mL
- Cmax [1, 7]: 836 ng/mL
- Tmax ([1]; 50 mg, T max, MAD 50 mg q.d., Day 1, n=5, median (range)): 3 h
- Tmax ([1]; 50 mg, T max, MAD 50 mg q.d., Day 14, n=5, median (range)): 2.5 h
- Vd/F [1, 7]: 80.3 L
- half-life ([1]; 50 mg, t 1/2, MAD 50 mg q.d., Day 14, n=5, geometric mean (geometric CV%)): 11.2 h
- AUC [1, 8]: 16200 ng·h/mL
- AUC [1, 9]: 21200 ng·h/mL
- concentration at 24 h ([1]; 100 mg, C24, MAD 100 mg q.d., Day 1, n=7, geometric mean (geometric CV%)): 342 ng/mL
- Cmax [1, 8]: 1180 ng/mL
- Cmax [1, 9]: 1660 ng/mL
- Tmax ([1]; 100 mg, T max, MAD 100 mg q.d., Day 1, n=7, median (range)): 3 h
- Tmax ([1]; 100 mg, T max, MAD 100 mg q.d., Day 14, n=7, median (range)): 2.5 h
- Vd/F [1, 9]: 77.4 L
- half-life ([1]; 100 mg, t 1/2, MAD 100 mg q.d., Day 14, n=7, geometric mean (geometric CV%)): 11.4 h
- half-life ([1]; mean half-life, tablet formulation): 11 to 13 h
- half-life ([1]; mean terminal half-life, range of means across single doses): 10 to 13 h
- Tmax ([1]; median T max, SAD 5- and 25-mg doses (suspension formulation)): 1.3 to 1.9 h
- Tmax ([1]; median T max, SAD 75-225-mg doses (tablet formulation)): 3 to 4 h
- Tmax ([1]; median T max, overall, as summarised in the discussion): 2.5 to 4 h
- accumulation ratio [AR] ([1]; multiple dosing q.d. up to 14 days, steady state): ~ 1.4 and 1.3–1.4
- effect of a high-fat meal on the PKs ([2]; 75 mg single dose): no significant effect
- delay of median T max after a high-fat meal ([2]; 75 mg, compared to the fasted state): 1 h
- timepoint through which >90% inhibition of CCL4 was sustained ([3]; SAD 5- and 25-mg cohorts): ≥ 48 h
- timepoint through which >90% inhibition of CCL4 was sustained ([3]; SAD 75-, 150-, and 225-mg cohorts): ≥ 72 h
- levels of CCL4 ([3]; SAD 150-mg cohort, 144-h timepoint): comparable to the placebo cohort
- group mean inhibition of CCL4 production ([3]; SAD 225-mg cohort, 144 h, mean ± SD, placebo 17% ± 3%): 49% ± 9%
- inhibition of CCL4 ([3]; all SAD cohorts (5-225 mg), 1.5 h postdose): greater than 90%
